From ChEMBL document CHEMBL1221204, “Spliceostatin A targets SF3b and inhibits both splicing and nuclear retention of pre-mRNA” (Nat Chem Biol, 2007)
Activity calls are given as the source filed them. The rule behind the calls is not given here.

Assays:
HeLa [1] = assay: Induction of truncated p27 expression in human HeLa cells up to 500 nM after 14 hrs by Western blotting; type: functional, cell-based
In short: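 HeLa cells were exposed for 14 h to 1, 3, 10, 30, 100 and 300 ng ml-1. Cell extracts were immunoblotted for p27 and its C-terminally truncated form p27*, with chemiluminescent read-out.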

COS-7 [2] = assay: Induction of subcellular localization in truncated p27 in african green monkey COS7 cells at 10 ng/ml after 6 hrs by immunofluorescence assay; type: functional, cell-based; conditions: Chlorocebus aethiops
COS-7 [3] = assay: Induction of subcellular localization in p27 in african green monkey COS7 cells at 10 ng/ml after 6 hrs by immunofluorescence assay; type: functional, cell-based; conditions: Chlorocebus aethiops
[4] = biological target: Splicing factor 3B subunit 3 (Homo sapiens) (UniProt Q15393); assay: Binding affinity to SAP130 in human HeLa cells at 2 uM by LC-MS/MS analysis
HeLa [5] = assay: Induction of truncated p27 expression in human HeLa cells at 1 to 1000 nM by Western blot analysis; type: functional, cell-based
[6] = tested on: SF3b complex (Homo sapiens); assay: Binding affinity to SF3b SAP155/SAP145/SAP130 complex in human HeLa cells at 2 uM by Western blotting
[7] = biological target: Splicing factor 3B subunit 1 (Homo sapiens) (UniProt O75533); assay: Binding affinity to SAP155 in human HeLa cells at 2 uM by LC-MS/MS analysis
[8] = biological target: T1, Splicing factor 3B subunit 2 (Homo sapiens) (UniProt Q13435); assay: Binding affinity to SAP145 in human HeLa cells at 2 uM by LC-MS/MS analysis; type: cell-based
T1 sequence (whole entry): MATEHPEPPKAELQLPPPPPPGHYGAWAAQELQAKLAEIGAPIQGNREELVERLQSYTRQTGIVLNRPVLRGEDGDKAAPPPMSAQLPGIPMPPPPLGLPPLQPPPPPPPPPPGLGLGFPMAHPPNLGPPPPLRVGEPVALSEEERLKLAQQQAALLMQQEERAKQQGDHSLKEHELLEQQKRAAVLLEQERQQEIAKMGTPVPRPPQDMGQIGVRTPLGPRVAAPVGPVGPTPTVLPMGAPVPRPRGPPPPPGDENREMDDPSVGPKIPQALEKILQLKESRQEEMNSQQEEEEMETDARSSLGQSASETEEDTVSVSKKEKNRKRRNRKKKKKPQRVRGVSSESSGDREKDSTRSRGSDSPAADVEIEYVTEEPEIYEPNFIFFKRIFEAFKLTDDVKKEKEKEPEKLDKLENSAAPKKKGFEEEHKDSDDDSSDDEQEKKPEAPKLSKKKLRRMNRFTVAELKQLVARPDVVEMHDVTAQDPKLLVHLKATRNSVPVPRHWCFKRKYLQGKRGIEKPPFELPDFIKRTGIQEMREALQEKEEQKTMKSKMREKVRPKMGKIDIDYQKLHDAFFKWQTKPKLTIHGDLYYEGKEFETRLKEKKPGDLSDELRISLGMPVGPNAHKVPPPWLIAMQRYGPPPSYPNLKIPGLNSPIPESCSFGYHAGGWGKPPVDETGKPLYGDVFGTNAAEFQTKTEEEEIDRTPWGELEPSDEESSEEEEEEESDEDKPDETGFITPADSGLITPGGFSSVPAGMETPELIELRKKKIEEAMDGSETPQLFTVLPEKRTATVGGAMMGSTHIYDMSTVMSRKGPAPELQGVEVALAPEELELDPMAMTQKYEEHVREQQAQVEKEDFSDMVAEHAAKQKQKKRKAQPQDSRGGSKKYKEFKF

[9] = biological target: Cyclin-dependent kinase 2 (Homo sapiens) (UniProt P24941); assay: Induction of CDK2 in HEK293T cells transfected with FLAG-tagged p27 at 200 nM by autoradiography; type: cell-based; conditions: HEK-293T
In short: (§1)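 HEK 293T cells were transfected with pcDNA3.1, FLAG-p27 or FLAG-p27*, or were treated with MeOH, FR901464 (20, 200 nM) or SSA (190 nM). CDK2 was immunoprecipitated and its kinase activity read by autoradiography with histone H1 and (gamma-32P)ATP. Associated proteins were detected by western blotting.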

[10] = biological target: Cyclin-dependent kinase 2 (Homo sapiens) (UniProt P24941); assay: Induction of CDK2 in HEK293T cells transfected with FLAG-tagged truncated p27 at 20 nM by Western blot analysis; type: cell-based; conditions: HEK-293T; in short: as §1
HeLa [11] = assay: Induction of CDK6 expression in human HeLa cells at 100 ng/ml after 14 hrs by Western blotting; type: functional, cell-based
MCF7 [12] = assay: Induction of truncated p27 expression in human MCF7 cells at 1 to 100 ng/ml after 14 hrs by immunoblotting; type: functional, cell-based
In short: (§2)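 Human cell lines (HeLa, HEK 293T, MCF7, A549) cultured in DMEM with 10% heat-inactivated FBS. Cells treated with graded FR901464 concentrations for 14 h. Extracts immunoblotted for p27 and the truncated p27* form, with chemiluminescent detection.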

HeLa [13] = assay: Induction of p27 expression in human HeLa cells at 1 to 100 ng/ml after 14 hrs by immunoblotting; type: functional, cell-based; in short: as §2
HeLa [14] = assay: Induction of CDK4 expression in human HeLa cells at 100 ng/ml after 14 hrs by Western blotting; type: functional, cell-based
HeLa [15] = assay: Induction of cyclin A expression in human HeLa cells at 100 ng/ml after 14 hrs by Western blotting; type: functional, cell-based
HeLa [16] = assay: Induction of CDK2 expression in human HeLa cells at 100 ng/ml after 14 hrs by Western blotting; type: functional, cell-based
[17] = Half life of the compound in culture medium by HPLC analysis; type: physicochemical
HEK-293T [18] = assay: Induction of p27 expression in HEK293T cells at 1 to 100 ng/ml after 14 hrs by immunoblotting; type: functional, cell-based; conditions: Homo sapiens; in short: as §2
[19] = biological target: Cyclin-dependent kinase 2 (Homo sapiens) (UniProt P24941); assay: Induction of CDK2 in HEK293T cells transfected with FLAG-tagged truncated p27 at 200 nM by autoradiography; type: cell-based; conditions: HEK-293T; in short: as §1
HeLa [20] = assay: Induction of truncated p27 expression in human HeLa cells at 100 ng/ml after 14 hrs in presence of […] proteasome inhibitor MG132; type: functional, cell-based
HeLa [21] = assay: Induction of p27 expression in human HeLa cells at 100 ng/ml after 14 hrs in presence of […] proteasome inhibitor MG132; type: functional, cell-based
HeLa [22] = assay: Induction of p21 expression in human HeLa cells at 100 ng/ml after 16 hrs by Western blotting; type: functional, cell-based
In short: (§3)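 HeLa cells grown in DMEM with 10% FBS and treated with FR901464 at 100 ng ml-1 for 16 h. Lysates prepared by sonication in ice-cold IP buffer with protease inhibitors. Proteins separated by SDS-PAGE and immunoblotted with anti-p16, anti-p21 and anti-p27 antibodies; chemiluminescence detection.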

HEK-293T [23] = assay: Induction of FLAG-tagged p27 expression in HEK293T cells at 100 ng/ml after 14 hrs by Western blotting; type: functional, cell-based; conditions: Homo sapiens
HEK-293T [24] = assay: Induction of truncated p27 expression in HEK293T cells at 1 to 100 ng/ml after 14 hrs by immunoblotting; type: functional, cell-based; conditions: Homo sapiens; in short: as §2
HeLa [25] = assay: Induction of p27 expression in human HeLa cells at 100 ng/ml after 16 hrs by Western blotting; type: functional, cell-based; in short: as §3
A549 [26] = assay: Induction of p27 expression in human A549 cells at 1 to 100 ng/ml after 14 hrs by immunoblotting; type: functional, cell-based; in short: as §2
MCF7 [27] = assay: Induction of p27 expression in human MCF7 cells at 1 to 100 ng/ml after 14 hrs by immunoblotting; type: functional, cell-based; in short: as §2
[28] = biological target: Cyclin-dependent kinase 2 (Homo sapiens) (UniProt P24941); assay: Induction of CDK2 in HEK293T cells transfected with FLAG-tagged p27 at 20 nM by Western blot analysis; type: cell-based; conditions: HEK-293T; in short: as §1
HeLa [29] = assay: Induction of p16 expression in human HeLa cells at 100 ng/ml after 16 hrs by Western blotting; type: functional, cell-based; in short: as §3
A549 [30] = assay: Induction of truncated p27 expression in human A549 cells at 1 to 100 ng/ml after 14 hrs by immunoblotting; type: functional, cell-based; in short: as §2

Sequence of Splicing factor 3B subunit 3 (Homo sapiens) (Q15393 whole entry, looked up, the tested form may be a part): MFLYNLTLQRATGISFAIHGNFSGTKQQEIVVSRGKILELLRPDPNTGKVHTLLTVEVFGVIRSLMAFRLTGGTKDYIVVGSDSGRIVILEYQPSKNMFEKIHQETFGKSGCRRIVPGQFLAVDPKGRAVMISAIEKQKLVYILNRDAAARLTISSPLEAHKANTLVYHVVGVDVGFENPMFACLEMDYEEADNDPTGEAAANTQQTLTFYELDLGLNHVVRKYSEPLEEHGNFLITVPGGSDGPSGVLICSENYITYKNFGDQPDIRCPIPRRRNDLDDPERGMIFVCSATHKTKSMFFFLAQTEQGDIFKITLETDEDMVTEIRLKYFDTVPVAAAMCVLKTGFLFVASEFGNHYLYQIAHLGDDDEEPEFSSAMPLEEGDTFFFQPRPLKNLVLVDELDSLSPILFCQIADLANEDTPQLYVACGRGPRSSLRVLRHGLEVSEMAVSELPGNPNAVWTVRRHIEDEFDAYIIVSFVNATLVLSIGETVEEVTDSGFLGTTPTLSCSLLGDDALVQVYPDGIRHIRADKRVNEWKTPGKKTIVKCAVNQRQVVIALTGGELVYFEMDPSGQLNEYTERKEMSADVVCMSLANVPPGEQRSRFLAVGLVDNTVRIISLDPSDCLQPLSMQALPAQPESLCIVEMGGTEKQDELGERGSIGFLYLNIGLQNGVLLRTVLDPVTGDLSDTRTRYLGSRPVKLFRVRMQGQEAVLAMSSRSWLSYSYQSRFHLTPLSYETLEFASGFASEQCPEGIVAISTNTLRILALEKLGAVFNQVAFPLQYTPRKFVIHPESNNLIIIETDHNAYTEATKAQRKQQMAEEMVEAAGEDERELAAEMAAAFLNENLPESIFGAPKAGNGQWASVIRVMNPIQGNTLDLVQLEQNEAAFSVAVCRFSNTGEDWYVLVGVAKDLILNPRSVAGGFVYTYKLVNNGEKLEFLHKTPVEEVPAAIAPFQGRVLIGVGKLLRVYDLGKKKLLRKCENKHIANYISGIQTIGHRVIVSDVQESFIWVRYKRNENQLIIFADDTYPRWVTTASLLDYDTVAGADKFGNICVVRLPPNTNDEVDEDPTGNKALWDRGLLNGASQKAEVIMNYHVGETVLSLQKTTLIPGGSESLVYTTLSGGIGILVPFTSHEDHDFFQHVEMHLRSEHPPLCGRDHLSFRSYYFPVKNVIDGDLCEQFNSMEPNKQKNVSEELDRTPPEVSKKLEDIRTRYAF
Sequence of Splicing factor 3B subunit 1 (Homo sapiens) (O75533 whole entry, looked up): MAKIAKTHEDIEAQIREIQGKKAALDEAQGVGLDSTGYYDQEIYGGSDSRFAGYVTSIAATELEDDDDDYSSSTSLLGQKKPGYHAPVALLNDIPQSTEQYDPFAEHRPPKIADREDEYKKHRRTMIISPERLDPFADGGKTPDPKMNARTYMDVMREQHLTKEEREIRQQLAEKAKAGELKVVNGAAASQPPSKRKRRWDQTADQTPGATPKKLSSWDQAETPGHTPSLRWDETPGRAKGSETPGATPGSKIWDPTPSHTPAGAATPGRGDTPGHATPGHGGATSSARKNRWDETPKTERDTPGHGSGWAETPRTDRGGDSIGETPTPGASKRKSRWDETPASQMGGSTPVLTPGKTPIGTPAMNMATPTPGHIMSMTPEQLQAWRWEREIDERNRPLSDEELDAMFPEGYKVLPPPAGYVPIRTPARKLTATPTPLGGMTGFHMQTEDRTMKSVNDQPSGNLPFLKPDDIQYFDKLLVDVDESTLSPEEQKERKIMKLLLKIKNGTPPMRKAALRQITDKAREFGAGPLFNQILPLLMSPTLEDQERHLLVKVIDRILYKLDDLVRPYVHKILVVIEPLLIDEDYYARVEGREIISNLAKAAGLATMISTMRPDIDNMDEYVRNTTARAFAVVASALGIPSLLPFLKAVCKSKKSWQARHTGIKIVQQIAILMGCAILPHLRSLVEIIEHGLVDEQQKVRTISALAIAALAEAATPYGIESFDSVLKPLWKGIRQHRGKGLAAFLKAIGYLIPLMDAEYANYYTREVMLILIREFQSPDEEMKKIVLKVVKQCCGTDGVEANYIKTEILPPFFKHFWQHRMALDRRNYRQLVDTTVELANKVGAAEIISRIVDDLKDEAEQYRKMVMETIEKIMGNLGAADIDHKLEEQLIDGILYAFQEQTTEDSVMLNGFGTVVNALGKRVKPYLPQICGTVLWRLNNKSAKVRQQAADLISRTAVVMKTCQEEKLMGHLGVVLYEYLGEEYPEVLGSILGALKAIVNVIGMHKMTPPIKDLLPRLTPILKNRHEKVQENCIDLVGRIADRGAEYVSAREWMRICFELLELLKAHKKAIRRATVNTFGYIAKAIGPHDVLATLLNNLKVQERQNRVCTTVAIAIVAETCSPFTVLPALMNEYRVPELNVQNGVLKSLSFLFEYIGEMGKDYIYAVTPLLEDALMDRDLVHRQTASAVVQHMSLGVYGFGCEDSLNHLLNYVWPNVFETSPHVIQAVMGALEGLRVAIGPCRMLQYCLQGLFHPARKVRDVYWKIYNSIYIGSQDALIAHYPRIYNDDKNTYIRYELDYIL

Structure (SMILES): CO[C@]1(C)C[C@@]2(CO2)[C@H](OC(C)=O)[C@@H](/C=C/C(C)=C/C[C@@H]2O[C@H](C)[C@H](NC(=O)/C=C\[C@H](C)OC(C)=O)C[C@@H]2C)O1
- Activity (HeLa [1]): inactive

Structure (SMILES): CCC(=C/[C@H](C)C/C=C/C(C)=C/[C@@H](C)C(=O)[C@@H](C)[C@H](O)[C@@H](C)C/C(C)=C/C(=O)O)/C=C/[C@@H]1OC(=O)C=C[C@@H]1C
- Activity (COS-7 [2]): Active
- Activity (COS-7 [3]): Active

Structure (SMILES): CC(=O)O[C@@H](C)/C=C\C(=O)N[C@@H]1C[C@H](C)[C@H](C/C=C(C)/C=C/[C@H]2O[C@](C)(OCCNC(=O)CCCCCNC(=O)CCCCCNC(=O)CCCC[C@@H]3SC[C@@H]4NC(=O)N[C@@H]43)C[C@@]3(CO3)[C@@H]2O)O[C@@H]1C
- Activity [4]: Active
- Activity (HeLa [5]): Active
- Activity [6]: Active
- Activity [7]: Active
- Activity [8]: Active

Structure (SMILES): CC(=O)O[C@@H](C)/C=C\C(=O)N[C@@H]1C[C@H](C)[C@H](C/C=C(C)/C=C/[C@H]2O[C@](C)(O)CC3(CO3)[C@@H]2O)O[C@@H]1C (single isomer, unassigned)
- Activity [9]: Active
- Activity [10]: inactive
- Activity (HeLa [11]): Active
- Activity (MCF7 [12]): Active
- Activity (HeLa [13]): Active
- Activity (HeLa [14]): Active
- Activity (HeLa [15]): Active
- Activity (HeLa [16]): Active
- half-life [17]: 45 min
- Activity (HEK-293T [18]): Active
- Activity [19]: inactive
- Activity (HeLa [20]): Active
- Activity (HeLa [21]): Active
- Activity (HeLa [22]): Active
- Activity (HEK-293T [23]): Active
- Activity (HEK-293T [24]): Active
- Activity (HeLa [25]): Active
- Activity (A549 [26]): Active
- Activity (MCF7 [27]): Active
- Activity [28]: inactive
- Activity (HeLa [29]): Active
- Activity (A549 [30]): Active
